Source: ChEMBL document CHEMBL1152770, “Inhibitors of hepatitis C virus polymerase: synthesis and biological characterization of unsymmetrical dialkyl-hydroxynaphthalenoyl-benzothiadiazines” (J Med Chem, 2009)

Experiments:
[1] = Plasma clearance in monkey at 5 mg/kg, iv; assay type: ADME, organism-based, Macaca mulatta; set-up: dose 5 mg/kg, route intravenous; settings: rhesus monkey
Method in brief: (§1)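 Vehicle DMSO:PEG400 (10:90, v/v). Dosing at 5 mg/kg in rat and monkey; dog 5 mg/kg or 2.5 mg/kg. Protein precipitation with acetonitrile, then LC-MS/MS in negative-ion MRM (m/z 516.2→437.0) against spiked standards with internal standard.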

[2] = AUC in rat at 5 mg/kg, iv; assay type: ADME, organism-based; set-up: dose 5 mg/kg, route intravenous; settings: plasma; method in brief: as §1
[3] = Plasma clearance in dog at 5 mg/kg, iv; assay type: ADME, organism-based, Canis lupus familiaris; set-up: dose 5 mg/kg, route intravenous; method in brief: as §1
[4] = Metabolic stability in dog hepatocytes assessed as intrinsic clearance; assay type: ADME, cell-based, Canis lupus familiaris, Liver, Hepatocyte
Hepatitis C virus [5] = test: Ratio of EC50 for HCV isolate Con1 in presence of 40% human serum to EC50 for HCV isolate Con1; assay type: functional, Hepacivirus hominis
Method in brief: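 Genotype 1b-con1 subgenomic replicon in Huh-7 cells. Four-day incubation with inhibitor in medium with 5% FBS, with or without 40% human serum. EC50 from the fall in HCV RNA copy number by real-time PCR. Ratio is EC50 with serum over EC50 without.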

Hepatocyte [6] = test: Metabolic stability in rat hepatocytes assessed as intrinsic clearance; assay type: ADME, cell-based, Liver
[7] = Inhibition of HCV isolate H77 NS5B polymerase after 3 hrs by scintillation counting
[8] = Terminal phase volume of distribution in monkey at 5 mg/kg, iv; assay type: ADME, organism-based, Macaca mulatta; set-up: dose 5 mg/kg, route intravenous; settings: rhesus monkey, in vivo, read-out: Vbeta
Method in brief: (§2)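 Single intravenous dose. Heparinized plasma sampled at 0.1, 0.25, 0.5, 1, 2, 4, 6, 9, 12 and 24 h, plus 3 and 15 h in dog. Drug was isolated by acetonitrile protein precipitation and quantified by LC-MS in negative-ion MRM mode (m/z 516.2→437.0) against an internal standard. Concentrations came from unweighted linear regression of spiked standards.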

[9] = Elimination half life in dog at 5 mg/kg, iv; assay type: ADME, organism-based, Canis lupus familiaris; set-up: dose 5 mg/kg, route intravenous; settings: in vivo, read-out: beta t1/2 (converted); method in brief: as §1
[10] = Drug level in rat liver at 5 mg/kg, po after 6 hrs; assay type: ADME, organism-based; set-up: dose 5 mg/kg, route oral; settings: read-out: Drug uptake
Method in brief: (§3)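 Rats dosed orally at 5 mg/kg, four groups, sacrificed at 6 and 12 h. Plasma and liver homogenate extracted by acetonitrile protein precipitation with internal standard and quantified by LC-MS (negative-ion MRM). Liver/plasma ratio taken from the two concentrations.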

[11] = Metabolic stability in rat liver microsomes assessed as intrinsic clearance; assay type: ADME, Microsome
[12] = Volume of distribution at steady state in rat at 5 mg/kg, iv; assay type: ADME, organism-based; set-up: dose 5 mg/kg, route intravenous; settings: in vivo, read-out: Vdss; method in brief: as §2
[13] = Metabolic stability in dog liver microsomes assessed as intrinsic clearance; assay type: ADME, Canis lupus familiaris, Microsome
[14] = Metabolic stability in monkey liver microsomes assessed as intrinsic clearance; assay type: ADME, Macaca mulatta, Microsome; settings: rhesus monkey
Hepatitis C virus [15] = test: Antiviral activity against HCV 1a containing chimeric genotype 1a-H77/1b-con1 subgenom in human Huh7 cells assessed as reduction in viral RNA after 4 days by RT-PCR; settings: subtype 1a, Huh-7, 96 h
[16] = Plasma clearance in rat at 5 mg/kg, iv; assay type: ADME, organism-based; set-up: dose 5 mg/kg, route intravenous; method in brief: as §1
[17] = Cytotoxicity against human HuH7 cells by MTT assay; assay type: cell-based, Huh-7; settings: read-out: TD50 (the source's name)
Method in brief: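 Cytotoxicity in Huh-7 replicon cultures measured by MTT colorimetric assay after the four-day incubation.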

[18] = Metabolic stability in human liver microsomes assessed as intrinsic clearance; assay type: ADME, Microsome
[19] = Terminal phase volume of distribution in rat at 5 mg/kg, iv; assay type: ADME, organism-based; set-up: dose 5 mg/kg, route intravenous; settings: in vivo, read-out: Vbeta; method in brief: as §2
[20] = Terminal phase volume of distribution in dog at 5 mg/kg, iv; assay type: ADME, organism-based, Canis lupus familiaris; set-up: dose 5 mg/kg, route intravenous; settings: in vivo, read-out: Vbeta; method in brief: as §1
[21] = Drug level in rat liver at 5 mg/kg, po after 12 hrs; assay type: ADME, organism-based; set-up: dose 5 mg/kg, route oral; settings: read-out: Drug uptake; method in brief: as §3
[22] = Inhibition of HCV isolate BK NS5B polymerase after 3 hrs by scintillation counting
[23] = Elimination half life in rat at 5 mg/kg, iv; assay type: ADME, organism-based; set-up: dose 5 mg/kg, route intravenous; settings: in vivo, read-out: beta t1/2 (converted); method in brief: as §1
[24] = Volume of distribution at steady state in monkey at 5 mg/kg, iv; assay type: ADME, organism-based, Macaca mulatta; set-up: dose 5 mg/kg, route intravenous; settings: rhesus monkey, in vivo, read-out: Vdss; method in brief: as §2
Hepatitis C virus [25] = test: Antiviral activity against HCV isolate Con1 in human Huh7 cells assessed as reduction in viral RNA after 4 days by RT-PCR; settings: isolate Con1, Huh-7, 96 h
[26] = Elimination half life in monkey at 5 mg/kg, iv; assay type: ADME, organism-based, Macaca mulatta; set-up: dose 5 mg/kg, route intravenous; settings: rhesus monkey, in vivo, read-out: beta t1/2 (converted); method in brief: as §1
[27] = Metabolic stability in monkey hepatocytes assessed as intrinsic clearance; assay type: ADME, cell-based, Macaca mulatta, Liver, Hepatocyte; settings: rhesus monkey
Hepatocyte [28] = test: Metabolic stability in human hepatocytes assessed as intrinsic clearance; assay type: ADME, cell-based, Liver
[29] = Volume of distribution at steady state in dog at 5 mg/kg, iv; assay type: ADME, organism-based, Canis lupus familiaris; set-up: dose 5 mg/kg, route intravenous; settings: in vivo, read-out: Vdss; method in brief: as §2
[30] = AUC in monkey at 5 mg/kg, iv; assay type: ADME, organism-based, Macaca mulatta; set-up: dose 5 mg/kg, route intravenous; settings: rhesus monkey, plasma; method in brief: as §1
[31] = AUC in dog at 5 mg/kg, iv; assay type: ADME, organism-based, Canis lupus familiaris; set-up: dose 5 mg/kg, route intravenous; settings: plasma; method in brief: as §1

## CC(C)CC[C@@]1(C)C(=O)C(C2=NS(=O)(=O)c3cc(NS(C)(=O)=O)ccc3N2)=C([O-])c2ccccc21.[Na+]
[1]
  clearance: 8.5 mL/min/kg
[2]
  AUC: 5200 ng·h/mL
[3]
  clearance: 7.33 mL/min/kg
[4]
  CL: 2.2 µL/min/mg
Hepatitis C virus [5]
  Ratio EC50: 14
Hepatocyte [6]
  CL: 9 µL/min/mg
[7]
  IC50: 1.3 nM
[8]
  Vd: 0.5 L/kg
[9]
  half-life: 2.7 h
[10]
  concentration at 6 h: 3800 ng/g
[11]
  microsomal CLint: 36.3 µL/min/mg
[12]
  Vd: 1.72 L/kg
[13]
  microsomal CLint: 3.5 µL/min/mg
[14]
  microsomal CLint: 62 µL/min/mg
Hepatitis C virus [15]
  EC50: 11 nM
[16]
  clearance: 16 mL/min/kg
[17]
  CC50: 35300 nM
[18]
  microsomal CLint: 29.6 µL/min/mg
[19]
  Vd: 1.97 L/kg
[20]
  Vd: 1.74 L/kg
[21]
  concentration at 12 h: 1430 ng/g
[22]
  IC50: 0.9 nM
[23]
  half-life: 1.2 h
[24]
  Vd: 0.19 L/kg
Hepatitis C virus [25]
  EC50: 3 nM
[26]
  half-life: 0.7 h
[27]
  CL: 29.2 µL/min/mg
Hepatocyte [28]
  CL: 6.8 µL/min/mg
[29]
  Vd: 1.1 L/kg
[30]
  AUC: 10200 ng·h/mL
[31]
  AUC: 11800 ng·h/mL
